Measured values reported in PubChem BioAssay.
Results filed as inconclusive are left out.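 How the source made its calls, unless noted: active means viability increase at or above a cutoff of the median across tested compounds plus 3 SD (cut at about 8.5% in these data, passing the limit was not always enough); inconclusive means some gains above the cutoff, reason not given; inactive means the rest.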

Legend:
[1] = OD615 S. cerevisiae growth inhibition, permissive medium, pilot counter-assay, permissive growth control for S. cerevisiae lifespan shortening project (AID 705;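 active means growth inhibition above 25% in both replicates, a cutoff set 3 SD above the mean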); conditions: OD615, 24 h, at 10 µM, stronger effect = higher value
Procedure, shortened: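 Timing: 24 h exposure, 30 °C / Material: Saccharomyces cerevisiae strain carrying genetically modified DeaD replicative-lifespan system / Signal: OD at 615 nm / Compound: 10 µM single dose, 0.25% DMSO / Medium: SC raffinose/galactose permissive medium / Evaluation: reduction in yeast growth (OD615)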

[2] = Restrictive medium S. cerevisiae growth inhibition, OD615, pilot screen of yeast lifespan reduction project, restrictive growth control (AID 706;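 active means growth inhibition above a set limit, 3 SD over mean compound inhibition, in both replicates, cut at about 43% in these data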;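 further: modified DeaD lifespan yeast strain shifted to restrictive glucose medium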); conditions: OD615, 48 h, at 10 µM, stronger effect = higher value
Procedure, shortened: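 System: Engineered S. cerevisiae DeaD strain | Detection: OD615 | Buffer or medium: CSMM-D glucose medium | Doses: 10 µM compound, 0.25% DMSO | Timing: 4 h pre-growth plus 48 h compound exposure, 30 °C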

[3] = viability gain of MRP-1-high H69AR cells under doxorubicin, pilot screen, MRP-1 activator project, CellTiter-Glo, duplicate (AID 807); conditions: H69AR viability with doxorubicin, CellTiter-Glo luminescence; at 10 µM; stronger effect = higher value;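 further: compound pretreatment 18-22 h then 72 h combined with doxorubicin; 0% = doxorubicin alone and 100% = vehicle without doxorubicin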
[4] = growth suppression of beta-catenin knockout HCT116, pilot screen, human colon tumor cells (AID 823;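 active means cell viability at or below a set limit in both duplicate runs, the limit being the all-compound median minus 4 SD, cut at about 23% in these data, passing the limit was not always enough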;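 further: 0% = wells killed by 20 µM Hyamine and 100% = untreated DMSO cell wells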); conditions: CellTiter-Glo, 60 h, at 10 µM, stronger effect = lower value
[5] = growth suppression of PTEN-deleted HCT116, pilot screen, cell-based, HCT116 clonal line, CellTiter-Glo (AID 824;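 active means viability at or below 27.92% in each of two runs, the all-compound median minus 4 SD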;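 further: 0% = 20 µM Hyamine control and 100% = vehicle cell control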); conditions: 60 h, at 10 µM, stronger effect = lower value
[6] = inhibitors of the yeast RAM network, pilot screen, dse1pr::URA3 reporter, 5-FOA selection (AID 869;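 active means inhibition over a set limit, the all-compound mean plus 3 SD, in both replicate runs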;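 further: 0% = DMSO wells with no growth and 100% = 10 µM 1-NA-PP1 with full growth; RAM network block rescues cells from 5-FOA so hits raise OD615 growth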); conditions: S. cerevisiae dse1pr::URA3 5-FOA growth, OD615, 2 d; at 10 µM; stronger effect = higher value; strain carries analog-sensitive mutant Cbk1 kinase
[7] = RAM signaling pathway blockade in yeast – S. cerevisiae, Pdr1DBD-CYC8 efflux-inhibited sensitized strain, primary screen (AID 1298;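 active means RAM network inhibition above 8.4% in each of two replicates, 3 SD over the compound average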;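 further: 0% = DMSO untreated cells without growth and 100% = 10 µM 1-NA-PP1 full growth; higher means more yeast growth rescued from 5-FOA killing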); conditions: S. cerevisiae cbk1-as DSE1-URA3 strain, 5-FOA growth OD615, 2 d; at 50 µM; stronger effect = higher value

O=C(O)C1C2C=CC3(CN(C/C=C/c4ccccc4)C(=O)C13)O2 (stereo not given)
inactive: growth inhibition [1] -17.1% | growth inhibition [2] -3.43% | viability increase [3] -2.86% | viability [4] 94% | viability [5] 100% | inhibition [6] 1.28% | RAM network inhibition [7] 3.71%

CCOc1ccc(-c2nc(-c3ccccc3)no2)cc1OCC
inactive: growth inhibition [1] -16.6% | growth inhibition [2] -29.6% | viability increase [3] 2.12% | viability [4] 106% | viability [5] 91% | inhibition [6] 3.66% | RAM network inhibition [7] 5.86%

COc1cc(NC(=O)c2ccc(S(=O)(=O)N(C)C)cc2)cc(OC)c1OC
inactive: growth inhibition [1] -4.25% | growth inhibition [2] -12.5% | viability increase [3] -2.66% | viability [4] 92.9% | viability [5] 94.3% | inhibition [6] 0.985% | RAM network inhibition [7] 3.48%

CC1CCCN(C(=O)C(Cc2ccccc2)n2cccc2)C1 (stereo not given)
inactive: growth inhibition [1] -11.8% | growth inhibition [2] -13% | viability increase [3] -3.01% | viability [4] 87.3% | viability [5] 88.4% | inhibition [6] 2% | RAM network inhibition [7] 0.97%

Cn1c(=O)[nH]c(=O)c2c1nc(N1CCCCC1)n2CCSc1nc2ccccc2o1
inactive: growth inhibition [1] -4.52% | growth inhibition [2] -1.63% | viability increase [3] -3.7% | viability [4] 90.7% | viability [5] 92.4% | inhibition [6] 1.11% | RAM network inhibition [7] 1.87%

CCc1ccc(-n2c(O)cnc2Nc2nc(C)cc(C)n2)cc1
inactive: growth inhibition [1] -7.38% | growth inhibition [2] -12.2% | viability increase [3] 1.61% | viability [4] 103% | viability [5] 103% | inhibition [6] 0.325% | RAM network inhibition [7] 3.23%

CC(C)Oc1ccc(/C(O)=C2/C(=O)C(=O)N(CCCN3CCOCC3)C2c2ccncc2)cc1 (stereo not given)
inactive: growth inhibition [1] -3.48% | growth inhibition [2] -4.07% | viability increase [3] -3.89% | viability [4] 93.3% | viability [5] 89.3% | inhibition [6] 0.95% | RAM network inhibition [7] -0.41%

CCOc1ccc(N(CC(=O)Nc2ccccc2)S(C)(=O)=O)cc1
inactive: growth inhibition [1] 0.69% | growth inhibition [2] -1.96% | viability increase [3] -1.68% | viability [4] 102% | viability [5] 97.4% | inhibition [6] -0.325% | RAM network inhibition [7] 4.68%

O=C(Cn1cnc2c(nnn2Cc2ccc(Cl)cc2)c1=O)N1CCN(c2ccccc2)CC1
inactive: growth inhibition [1] -7.16% | growth inhibition [2] -12.6% | viability increase [3] 3.63% | viability [4] 82.3% | viability [5] 80.5% | inhibition [6] 1.98% | RAM network inhibition [7] 6.43%

COc1cc(OC)c(Cl)cc1N
inactive: growth inhibition [1] -8.61% | growth inhibition [2] -16.7% | viability increase [3] -2.54% | viability [4] 98% | viability [5] 95.7% | inhibition [6] 1.47% | RAM network inhibition [7] 2.8%

O=C(O)C1C(c2ccccc2)C(C(=O)OCc2ccco2)C1c1ccccc1 (stereo not given)
inactive: growth inhibition [1] -15.4% | growth inhibition [2] -14.6% | viability increase [3] -3.32% | viability [4] 89.5% | viability [5] 88.3% | inhibition [6] 0.645% | RAM network inhibition [7] 6.05%

O=C(c1ccc(S(=O)(=O)N2CCCCC2)cc1)N1CCN=C1SCc1cccnc1
inactive: growth inhibition [1] -1.57% | growth inhibition [2] -2.72% | viability increase [3] 1.27% | viability [4] 89.4% | viability [5] 89.3% | inhibition [6] 1.77% | RAM network inhibition [7] 4.85%

O=C(CSc1oc(-c2ccco2)nc1S(=O)(=O)c1ccc(F)cc1)NCC1CCCO1 (stereo not given)
inactive: growth inhibition [1] -6.81% | growth inhibition [2] 0.32% | viability increase [3] -1.31% | viability [4] 101% | viability [5] 106% | inhibition [6] 0.295% | RAM network inhibition [7] 3.81%

Cc1ccc(Oc2ccccc2)c(NC=O)c1
inactive: growth inhibition [1] -2.02% | growth inhibition [2] 11.4% | viability increase [3] -3.07% | viability [4] 96.2% | viability [5] 90.4% | inhibition [6] -0.085% | RAM network inhibition [7] 1.17%

CCOc1ccc(-c2nnc(-c3ccco3)o2)cc1
inactive: growth inhibition [1] -1.61% | growth inhibition [2] 5.67% | viability increase [3] 1.72% | viability [4] 94.5% | viability [5] 101% | inhibition [6] 0.695% | RAM network inhibition [7] 2.38%

CCCC(=O)c1ccc(N2CCCCCC2)c(F)c1
inactive: growth inhibition [1] -13.2% | growth inhibition [2] -2.93% | viability increase [3] 3.64% | viability [4] 85.9% | viability [5] 87.3% | inhibition [6] 1.73% | RAM network inhibition [7] 1.5%

O=C(Oc1cccnc1)c1cccc(Cl)c1
inactive: growth inhibition [1] 6.51% | growth inhibition [2] 20.1% | viability increase [3] -0.55% | viability [4] 101% | viability [5] 97.5% | inhibition [6] 0.79% | RAM network inhibition [7] -2.15%

O=P(/C(=N/O)Sc1ccccc1)(N1CCOCC1)N1CCOCC1
inactive: growth inhibition [1] -7.6% | growth inhibition [2] 1.87% | viability increase [3] -4.88% | viability [4] 90% | viability [5] 97% | inhibition [6] 0.62% | RAM network inhibition [7] 4.34%

O=C(CNS(=O)(=O)c1cccs1)Nc1ccc2c(c1)OCCO2
inactive: growth inhibition [1] -22.3% | growth inhibition [2] -6.7% | viability increase [3] -1.78% | viability [4] 89.2% | viability [5] 90.9% | inhibition [6] 1.3% | RAM network inhibition [7] 0.67%

COc1ccc(C2C(C(=O)NCc3cccnc3)c3ccccc3C(=O)N2C)cc1OC (stereo not given)
inactive: growth inhibition [1] -16.2% | growth inhibition [2] -13.9% | viability increase [3] -0.88% | viability [4] 101% | viability [5] 96.6% | inhibition [6] 1.71% | RAM network inhibition [7] -0.99%

Cn1c(=NC(=O)c2ccco2)sc2cccc(F)c21
inactive: growth inhibition [1] -12.6% | growth inhibition [2] -1.11% | viability increase [3] -7.04% | viability [4] 80.9% | viability [5] 78.4% | inhibition [6] 2.1% | RAM network inhibition [7] 6.79%

Cc1ccc2oc(=O)c3cnn(CC(=O)NCCN4CCOCC4)c3c2c1
inactive: growth inhibition [1] -5.79% | growth inhibition [2] -12% | viability increase [3] -0.17% | viability [4] 103% | viability [5] 97.7% | inhibition [6] 1.15% | RAM network inhibition [7] 5.06%

COc1cc(-c2nnc(COc3ccc4cc(Br)ccc4c3)o2)cc(OC)c1OC
inactive: growth inhibition [1] -10.6% | growth inhibition [2] -8.51% | viability increase [3] 0.27% | viability [4] 62.9% | viability [5] 46.7% | inhibition [6] 0.505% | RAM network inhibition [7] 3.67%

O=C(CN1CCOc2ccccc21)NCc1ccccc1
inactive: growth inhibition [1] -29.7% | growth inhibition [2] 4.34% | viability increase [3] -6.69% | viability [4] 98.2% | viability [5] 86% | inhibition [6] 0.395% | RAM network inhibition [7] 2.11%

Cc1ccc(NC(=O)C(C)N2CCOCC2)c(C(=O)c2ccccc2)c1 (stereo not given)
inactive: growth inhibition [1] -11.7% | growth inhibition [2] -12.7% | viability increase [3] -1.7% | viability [4] 100% | viability [5] 99.5% | inhibition [6] 1.09% | RAM network inhibition [7] 3.04%

CCOC(=O)Cn1c(=O)oc2cc(S(=O)(=O)NCc3cccs3)ccc21
inactive: growth inhibition [1] -3.16% | growth inhibition [2] 1.21% | viability increase [3] -1.22% | viability [4] 90.6% | viability [5] 86.9% | inhibition [6] 0.73% | RAM network inhibition [7] 0.2%

COc1ccc(-n2c(Cc3cccn3C)nnc2SCC(=O)Nc2ccc3c(c2)OCCO3)cc1
inactive: growth inhibition [1] 4.97% | growth inhibition [2] 8.29% | viability increase [3] -1.74% | viability [4] 103% | viability [5] 94.6% | inhibition [6] 1.61% | RAM network inhibition [7] 6.11%

COCCNC(=O)c1cc2c(=O)n3cccc(C)c3nc2n1C
inactive: growth inhibition [1] -9.01% | growth inhibition [2] -20.7% | viability increase [3] -5.8% | viability [4] 34.3% | viability [5] 33.9% | inhibition [6] 1.85% | RAM network inhibition [7] 3.01%

O=C1CC(Nc2ccc(N3CCOCC3)cc2)C(=O)N1c1cccc(C(F)(F)F)c1 (stereo not given)
inactive: growth inhibition [1] 4.95% | growth inhibition [2] -14.4% | viability increase [3] -2.76% | viability [4] 110% | viability [5] 98.2% | inhibition [6] 0.74% | RAM network inhibition [7] 5.28%

Cc1ccc(N(C)C(=O)N2CCN(S(=O)(=O)c3ccc(C)cc3)CC2)cc1
inactive: growth inhibition [1] -1.22% | growth inhibition [2] -7.74% | viability increase [3] -1.03% | viability [4] 93.7% | viability [5] 96.6% | inhibition [6] 0.215% | RAM network inhibition [7] 6.2%

CC1(C(=O)NCc2cccnc2)CCC(=O)N1CCc1ccccc1 (stereo not given)
inactive: growth inhibition [1] 4.98% | growth inhibition [2] 3.93% | viability increase [3] -0.87% | viability [4] 97% | viability [5] 102% | inhibition [6] 2.94% | RAM network inhibition [7] 2.65%

Cc1ccc(O)c(N=CC2=C(O)c3ccccc3C2=O)c1
inactive: growth inhibition [1] -0.76% | growth inhibition [2] 5.53% | viability increase [3] -3.88% | viability [4] 61.6% | viability [5] 64.2% | inhibition [6] 1.85% | RAM network inhibition [7] 1.92%

CCN1CCN(C(=O)C2CCN(Cc3nc(-c4ccc(Cl)cc4)oc3C)CC2)CC1
inactive: growth inhibition [1] -10.7% | growth inhibition [2] -25% | viability increase [3] -2.66% | viability [4] 85.8% | viability [5] 79.7% | inhibition [6] 2.88% | RAM network inhibition [7] 2.86%

COc1ccc(S(=O)(=O)N2CCCN(S(=O)(=O)c3ccc(OC)cc3C)CC2)c(C)c1
inactive: growth inhibition [1] -12.6% | growth inhibition [2] -4.12% | viability increase [3] -6.52% | viability [4] 87.2% | viability [5] 84.7% | inhibition [6] -0.105% | RAM network inhibition [7] 3.22%

O=C(CCc1nc2ccccc2[nH]1)NC1CCCCC1
inactive: growth inhibition [1] -16.3% | growth inhibition [2] -17.4% | viability increase [3] -0.01% | viability [4] 102% | viability [5] 96.9% | inhibition [6] 1.21% | RAM network inhibition [7] 1.28%
